Tests used:
rat eyes = assay: Histology and immunohistochemistry; type: in vivo; settings: once-daily 10% eye drop, 14 and 28 days
Summary of the method: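 Rats received 5 µL of 10% test compound drops once daily in one eye, PBS in the other. Eyes were taken at days 14 and 28, fixed overnight in 4% paraformaldehyde at 4°C, frozen and cut into 12 µm sections. Stains: H&E; cleaved caspase-3 (5% BSA block, primary 1:200 2 h, Alexa 488 secondary 1:400 1 h, DAPI) with caspase-3+ DAPI+ cells scored; TUNEL with DNase I-treated positive control. Mean ± SEM, two-way ANOVA/Sidak.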

Long Evans rat eyes = assay: Clinical examination, OCT imaging and ERG after 28-day once-daily eye drop; type: in vivo
[1] = Maximum solubility / achievable concentration in solution; type: physicochemical
axial elongation = settings: topical, chick; ref 25 (Thomson et al.); cited from earlier work
[2] = rat, once-daily 10% eye drop, 14 and 28 days

## CCOC(=O)[C@@H](N)Cc1ccc(O)c(O)c1 [etilevodopa]
Rat eyes
  Hematoxylin and eosin staining of retina (inflammation): no infiltration of inflammatory cells, fibrosis or morphological changes
  Number of cleaved caspase-3+ DAPI+ cells vs control (apoptosis): no statistically significant change
  TUNEL staining (apoptosis): no TUNEL^+ DAPI^+ cells observed
Long Evans rat eyes; 28-day once-daily topical 10%
  Rat behavior (activity levels, aggression, feeding pattern, weight gain): no obvious changes in rat behavior
Long Evans rat eyes; [2]
  ERG A- and B-wave amplitude vs control eyes: no statistically significant difference in A- or B-wave amplitudes
  OCT retinal structure: did not demonstrate any qualitative structural changes
[1]; PBS, pH 7.4
  Maximum solubility: 10%

## N[C@@H](Cc1ccc(O)c(O)c1)C(=O)O [levodopa]
[1]; distilled water
  Maximum concentration achievable: 0.5%
Axial elongation
  EC50 for a reduction of axial elongation: 0.05%

Reference: publication PMC8496415 (Translational Vision Science & Technology, 2021)
